Compound activity as filed in PubChem.
Insulin prom inh – TRM-6 insulin promoter activity inhibition; AID 1273; hit rate 0.9% among 130,000; TRM-6 cells (human fetal islet line), insulin promoter-eGFP reporter, imaging; reporter expression induced with tamoxifen; inhibition, % at 2 µM;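 active means inhibition above the mean plus 3 SD, with well images judged a real hit on visual review, cut at about 60% in these data, passing the limit was not always enough; inconclusive means inhibition over the cutoff but images rejected on review; inactive means inhibition not above the cutoff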
RAM network inh – yeast RAM network inhibition | S. cerevisiae dse1pr::URA3 reporter, 5-FOA growth OD615, 2 d; analog-sensitive cbk1-as2 kinase mutant strain | inhibition, % at 50 µM | hit rate 1.8% among 190,000;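 active means inhibition above a set limit, 3 SD over mean compound inhibition, cut at about 8.4% in these data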;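 further: 0% = DMSO-only wells with no growth and 100% = 10 µM 1-NA-PP1 full growth; inhibition rescues growth on 5-FOA so higher OD means more RAM inhibition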
BB579 growth dn – chemicals that inhibit yeast BB579 growth in restrictive medium (lifespan-shortening candidates) | S. cerevisiae BB579 growth, OD615, 48 h | inhibition, % at 10 µM | hit rate 0.51% among 140,000 | AID 804;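 active means inhibition above a set limit, 3 SD over the mean compound inhibition, cut at about 44% in these data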
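Detection: OD615 turbidity measurement; Material: Saccharomyces cerevisiae DeaD strain BB579, replicative lifespan model yeast; Timing: 48 h exposure, 30 °C; Doses: single 10 µM dose; Medium: CSMM-D restrictive synthetic medium containing dextrose (glucose); Controls: amphotericin B at 10 µg/mL as positive control.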
Ins promoter up – MIN6 insulin promoter up-regulation; MIN6 insulin promoter-GFP reporter, high-content imaging; stronger effect = higher value; z-score at 5 µM; hit rate 0.3% among 190,000;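 active means z-score above 3 at 5 µM with at least 500 cells counted in the well; inconclusive means wells under 500 cells, flagged as cytotoxic or low count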
Yeast lifespan up – yeast lifespan extension; S. cerevisiae growth with nicotinamide, OD615; deaD strain in restrictive glucose medium; inhibition of the nicotinamide effect, % at 10 µM; hit rate 0.68% among 130,000;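 active means inhibition above a set limit, placed 3 SD over the median of all compounds, cut at about 26% in these data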;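 further: 0% = nicotinamide-treated wells and 100% = cells grown without nicotinamide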
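Assay system: engineered S. cerevisiae DeaD replicative-lifespan strain, galactose-grown log-phase cells; Buffer or medium: CSMM-D glucose medium, restrictive; Probe or stimulus: nicotinamide 1.5 mM; Compound: single dose 10 µM compound, 0.25% DMSO; Schedule: 4 h preincubation then 48 h treatment at 30 °C; Technique: OD615 measurement.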
RAM 5-FOA – restores 5-FOA growth of efflux-deficient yeast; shares compounds with RAM network inh; S. cerevisiae efflux-deficient reporter strain, 5-FOA growth OD615, 2 days; max inhibition, %; 1,200 tested, under 10 active; call rule not given here;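 further: plate controls were vehicle for no effect and reference inhibitor for full effect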
* marks the source's active call; other numbers are inactive results; u = inconclusive; x = no result shown. Shown are actives, neighbours in structure and some others; about 3% of the full set was active somewhere.

SMILES | Insulin prom inh | RAM network inh | BB579 growth dn | Ins promoter up | Yeast lifespan up | others
NCC12CC3CC(C1)CC(CN)(C3)C2 | x | 4.6 | 6.6 | 3.09* | -10.5
CCCNc1cc(=S)nc(N)[nH]1 | x | x | x | 0.18 | x
COc1ccccc1NC(=O)C1=C(C)NC(=O)NC1c1ccc(C)cc1 (stereo not given) | 30.0 | 0.1 | 11.0 | 0.56 | -7.1
O=C(CSc1nnc(COc2ccccc2)o1)NCCc1ccccc1 | 16.7 | 1.7 | -6.8 | 0.17 | -10.9
COc1cc(Cl)c(C)cc1NC(=O)c1cccc(OC)c1OC | x | 10.3* | x | -1.49 | x
O=C(c1n[nH]c2ccccc12)N1CCN(c2ccc(F)cc2)CC1 | x | 1.7 | x | -0.48 | x
Cc1cc(C)c(C#N)c(SCC(=O)c2cccs2)n1 | x | 2.9 | -38.2 | -1.01 | -13.7
CN(C)c1cccc2c1c(NC(=O)c1ccc(Cl)cc1)nn2C | x | x | x | 0.64 | x
CCCCc1ccc(-c2csc(/C(C#N)=C\c3ccc(C)o3)n2)cc1 | 33.3 | 13.8* | -26.2 | 0.36 | 39.9 | RAM 5-FOA=6.2
Cn1cccc1C(=O)OCc1cc(Cl)cc2c1OCOC2 | x | 12.4* | -47.1 | 0.08 | -7.2 | RAM 5-FOA=3.9
COC(=O)c1[nH]c2ccccc2c1NC(=O)c1c(F)cccc1F | x | x | x | -0.89 | x
c1ccc(CSc2ccc(-c3cccnc3)nn2)cc1 | 0.0 | 1.7 | x | -0.19 | x
CCOc1ccc(OCC)c(NC(=O)CN2CCN(c3cc(C)ccc3C)CC2)c1 | 0.0 | 8.7* | -28.6 | -2.23 | -1.7
COC(=O)C(Cc1ccccc1)NS(=O)(=O)c1ccc(F)cc1Br (stereo not given) | x | x | x | 1.62 | x
CC(=O)N(CCC(c1ccccc1)c1ccco1)Cc1cccs1 (stereo not given) | -32.6 | 28.1* | -50.9 | 0.36 | -8.0 | RAM 5-FOA=2.2
O=C(COC(=O)CCCNC(=O)c1ccc(Cl)cc1)Nc1cc(Cl)c(Cl)cc1Cl | -53.3 | 42.1* | -28.8 | -0.36 | 3.9 | RAM 5-FOA=1.6
Cc1cc(NC(=O)CN2CCC(n3nnc4cc(C(F)(F)F)ccc43)CC2)no1 | x | 0.7 | -51.0 | -0.51 | -3.3
COc1cc(/C=N/OCC(=O)Nc2cc(C)cc(C)c2)ccc1OCc1ccc(Cl)cc1 | -11.5 | 7.3 | -1.2 | 0.05 | -5.8
CCN1C(=O)CSc2ccc(C(=O)NC3CCCCC3)cc21 | x | 8.7* | -27.4 | 0.63 | 0.2
CCOC(=O)c1c(-c2cccs2)csc1NC(=O)COC(=O)c1c(C)noc1C | x | 11.5* | -36.8 | x | -8.4 | RAM 5-FOA=2.4
O=C(OCc1nnc(-c2ccccc2)o1)C12CC3CC(CC(Br)(C3)C1)C2 | 0.0 | 21.3* | x | -0.39 | x | RAM 5-FOA=2.4
CCCN1C(=O)/C(=C/c2ccc(C)s2)SC1=Nc1ccc(OC)cc1 | x | 20.7* | -25.1 | -0.21 | 3.4 | RAM 5-FOA=2.5
CCCCCOC(=O)C1C(c2ccccc2)C(C(=O)O)C1c1ccccc1 (stereo not given) | -114.3 | 14.6* | -37.7 | 0.33 | 32.1* | RAM 5-FOA=2.7
O=C1/C(=C/c2cccnc2)CCc2c1[nH]c1ccccc21 | x | 0.8 | x | 0.08 | x
C=CCOc1c(Br)cc(CNc2ccc(NC(=O)C(C)C)c(OC)c2)cc1OCC | -26.7 | 12.0* | -71.0 | x | 6.9 | RAM 5-FOA=2.5
SMILES | Insulin prom inh | RAM network inh | BB579 growth dn | Ins promoter up | Yeast lifespan up | others
CCC(=O)N1C(=O)C2(Nc3ccccc3N2)c2ccccc21 | -8.1 | 1.2 | x | 0.58 | x
CC1=CC(C)(C)n2c(O)c(N=NC(N)=S)c3cccc1c32 | x | 12.5* | -34.1 | -0.31 | 11.1 | RAM 5-FOA=4.7
COC(=O)c1cccc(NC(=O)Nc2ccccc2OC)c1 | x | 0.9 | x | -0.21 | x
COCCNC(=O)C(c1ccc(F)cc1)N(C(=O)CCC(=O)Nc1nccs1)c1cccc(C)c1 (stereo not given) | -26.7 | 9.6* | x | -0.27 | x
Cc1cc(/C=C\c2nc(O)c([N+](=O)[O-])c(=O)[nH]2)c(C)n1-c1ccccc1 | x | 8.7* | x | 0.1 | x
CCc1ccc(NC(=O)C(NS(=O)(=O)c2cccc3nsnc23)c2ccccc2)cc1 (stereo not given) | -11.1 | 9.1* | -22.8 | -0.39 | 2.5
COc1ccc(C(C)C)cc1S(=O)(=O)N1CCN(c2ccccc2)CC1 | x | 10.6* | x | 0.6 | x
Cc1ccccc1-n1c(SCC(=O)c2c(N)n(C)c(=O)n(C)c2=O)nnc1-c1cccnc1 | -22.6 | 4.1 | -8.7 | 0.3 | 2.6
O=C1CCCC2=C1C(c1ccsc1)CC(=O)N2c1ccccc1F (stereo not given) | 20.0 | 0.9 | x | -0.07 | x
CCN(Cc1ccccc1)C(c1cccs1)c1nnnn1C1CCCCC1 (stereo not given) | 18.8 | 9.3* | -11.2 | -3 | -1.3
Cc1ccc(-c2noc(CSc3nnc(CCc4ccccc4)n3-c3ccccc3)n2)cc1 | -11.1 | 13.7* | -25.1 | -1.06 | 7.6 | RAM 5-FOA=2.4
Fc1ccc(Nc2ccc3ccccc3n2)c(F)c1 | x | 0.0 | x | 2.56 | x
COc1ccc(CNC(=O)CS(=O)CC(=O)O)cc1OC (stereo not given) | x | 0.1 | x | 0 | x
COc1ccc(/C=C2\CN(Cc3ccccc3)C/C(=C\c3ccc(OC)cc3OC)C2=O)c(OC)c1 | x | 2.4 | -44.6 | -1.35 | -28.4
COc1cc(C2C3=C(Nc4nc(N)[nH]c(=O)c42)c2ccccc2C3=O)ccc1O (stereo not given) | x | x | x | -0.1 | x
CCOc1ccc(/C=C/C(O)=C2/C(=O)N(C)C3(C)CC2c2ccccc2O3)cc1OC (stereo not given) | x | 11.5* | x | -0.48 | x | RAM 5-FOA=2.2
CC(=O)Nc1ccc(N2C(=O)c3ccc(C(=O)Nc4nnc(SCc5ccc(F)cc5)s4)cc3C2=O)cc1 | x | 2.7 | x | -0.8 | x
CCC(C)NS(=O)(=O)c1ccc(S(=O)(=O)N(CCc2ccc(OC)c(OC)c2)Cc2cccs2)cc1 (stereo not given) | -13.3 | 15.0* | -20.0 | 0.11 | 2.1 | RAM 5-FOA=2.2
CN(C[C@@H](CC1CCCCC1)N(C[C@H](Cc1ccccc1)N(CCc1ccccc1)N=O)N=O)N=O | x | 14.1* | x | -0.75 | x | RAM 5-FOA=4.3
CC(=O)C1=C(C)NC(=O)CC1c1ccc(Br)cc1 (stereo not given) | x | -0.6 | x | -0.44 | x
Cc1ccccc1C(=O)NNC(=O)CSc1nnc(-c2ccncc2)n1-c1ccccc1 | 0.0 | -0.4 | -4.5 | -0.26 | 3.6
CCOC(=O)c1c(C)[nH]c(C)c1C(=O)COC(=O)/C=C/c1ccc(Cl)cc1 | 18.8 | 12.0* | -26.9 | -0.71 | -2.6 | RAM 5-FOA=1.2
O=C(CCc1ccc(S(=O)(=O)N2CCOCC2)cc1)Nc1ccc2c(c1)OCCO2 | x | x | x | -0.23 | x
CC1(c2cccc3ccccc23)NC(=O)N(CC(=O)NC2CCS(=O)(=O)C2)C1=O (stereo not given) | x | 0.6 | -20.4 | -0.17 | 1.0
C#CCNC(=O)C1=C[C@H](C(C)(C)C)C[C@H](OCc2ccc(CO)cc2)O1 | x | 1.5 | x | 0 | x
SMILES | Insulin prom inh | RAM network inh | BB579 growth dn | Ins promoter up | Yeast lifespan up | others
Brc1ccc(CSc2nnc(Cc3c[nH]c4ccccc34)o2)cc1 | -125.0 | 12.9* | -29.5 | -1.32 | -7.8 | RAM 5-FOA=2.2
COc1ccccc1-c1nc(C#N)c(N2CCC(Cc3ccccc3)CC2)o1 | -50.0 | 13.1* | -48.4 | 0.53 | -9.0 | RAM 5-FOA=5.0
O=C(CSCc1ccc(Cl)cc1)Nc1cccc(C(=O)Nc2ccccc2C(=O)O)c1 | u | 13.7* | -43.3 | x | -15.1 | RAM 5-FOA=0.9
Cc1cccc(Cc2cnc(NC(=O)C3=NCCN3)s2)c1 | 7.1 | 2.2 | x | -0.01 | x
CCOc1ccc(-c2nn(-c3ccccc3)cc2/C=C2\SC(=S)N(Cc3ccco3)C2=O)cc1 | x | 11.9* | -59.3 | -0.07 | 4.0 | RAM 5-FOA=2.2
Cc1nc([N+](=O)[O-])nn1C12CC3CC(CC(Cl)(C3)C1)C2 | 36.7 | 1.7 | -9.0 | -0.08 | 2.7
CCn1cc(-c2csc(N)n2)c(C)n1 | -23.1 | -0.2 | x | 0.18 | x
O=C(COC(=O)Cc1cccc2ccccc12)Nc1ccccc1-c1ccccc1 | x | 10.6* | -24.1 | -1.04 | -1.7
